# STAT1 blocker: STAT1 signaling inhibition; NIH 3T3 STAT1-luciferase reporter, IFN-gamma, luminescence; AID 920; 200,000 tested, 0.35% active; inhibition, % at 5.5 µM;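 active = inhibition above a set limit, the mean inhibition across all tested compounds plus 3 SD, cut at about 34% in these data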;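 also: 0% = IFN-gamma with DMSO and 100% = IFN-gamma with 300 µM nifuroxazide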
# STAT3 inh: inhibitors of IL-6 induced STAT3 signaling. U3A cells, IL-6 STAT3-luciferase reporter, luminescence; host cell line lacks STAT1. inhibition, % at 5.5 µM. 190,000 tested, 0.89% active. AID 862;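 active = inhibition above the mean inhibition across all screened compounds plus 3 SD, cut at about 44% in these data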;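 also: 0% = DMSO only wells and 100% = 100 µM nifuroxazide control wells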
# STAT1 act-1: increases IFN-gamma driven STAT1 reporter signal; NIH 3T3 STAT1-luciferase reporter, luminescence; 100% = IFN-gamma alone, no compound; activation (% of control), % at 5.5 µM; 200,000 tested, 2.6% active; AID 932;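 active = activation above the screen-wide mean activation plus 3 SD, cut at about 130% in these data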;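 also: raw ratio to IFN-gamma control signal so 100% means no change and 0% no light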
# STAT3 act-1: activators of IL-6 induced STAT3 signaling. activation (% of control), % at 5.6 µM. U3A cells, IL-6 STAT3-luciferase reporter, luminescence; 100% = signal with IL-6 EC80 alone. 190,000 tested, 0.91% active;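 active = activation above the screen-wide mean of compound activation plus 3 SD, cut at about 130% in these data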;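 also: 0% = background luminescence of wells with medium and substrate only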
#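 Material: STAT3-luciferase reporter U3A cells. Controls: IL-6-treated wells, 100% activation. Read-out: % activation versus median of IL-6-stimulated wells. Probe or stimulus: IL-6 stimulus at 33 ng/mL final. Timing: compound 1 h, then IL-6 6 h at 37 °C. Signal: reporter luminescence signal.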
# STAT3 act-2: confirmation of STAT3 signaling activators; shares compounds with STAT3 act-1; AID 1267; 1,200 tested, 64% active; potentiation (% of control), % at 5.7 µM; U3A STAT3-luciferase reporter, IL-6 potentiation, luminescence; U3A cells lack STAT1; 100 means same as IL-6 alone;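 active = percent activation of the STAT3 luciferase reporter above a set limit taken from the earlier primary screen, cut at about 130% in these data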;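 also: 0% = background signal of medium plus substrate and 100% = median of IL-6 with DMSO wells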
# NFkB act 2: counter-screen for STAT3 activators: NF-kappaB activation; shares compounds with STAT3 act-1; human cells, NF-kappaB reporter activation; activation (% of control), % at 5.7 µM; 1,200 tested, 11% active; AID 1309; in the data active = activation above about 120%;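 also: reporter induced by TNF-alpha stimulation; 100% = median of stimulated DMSO wells and 0% = no signal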
# STAT1 act-2: activates STAT1, counter-screen to STAT3 activators; NIH 3T3 STAT1-luciferase reporter, IFN-gamma, luminescence; shares compounds with STAT3 act-1; activation (% of control), % at 5.7 µM; 1,200 tested, 13% active; AID 1318;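 active = activation above the solvent-only control well mean plus 3 SD, set per screening run, cut at about 120% in these data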;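 also: 100% = IFN-gamma with DMSO median signal so 100% means no change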
# * = called active by the depositor; . = no result shown. Compounds with a hit are over-represented: about 4.3% of the library has one in this group of screens.
SMILES,STAT1 blocker,STAT3 inh,STAT1 act-1,STAT3 act-1,STAT3 act-2,NFkB act 2,STAT1 act-2
O=C(NCCc1ccccc1)C(NS(=O)(=O)c1cccc2nsnc12)c1ccccc1 (stereo unspecified),-2.4,2.0,102.2,101.5,.,.,.
COC(=O)c1c(NC(=O)CN2CCN(C(=O)c3ccco3)CC2)c2cc(C)ccc2n1C,-3.4,-37.4,103.1,138.5*,141.1*,99.0,97.2
Cc1cc(Nc2ccc([N+](=O)[O-])cc2)nc2ccccc12,-12.4,20.6,112.3,84.1,.,.,.
COc1cc(/C=N/NC(N)=S)ccc1OCC(=O)Nc1ccc(C)cc1,-5.1,-53.8,104.7,153.7*,117.9,99.2,110.6
Cc1oc(-c2ccc(Cl)cc2)nc1CN1CCCC(C(=O)NCc2ccco2)C1 (stereo unspecified),7.7,5.5,93.0,97.5,.,.,.
Oc1ccc2ccccc2c1/C=N/Nc1ccccc1,7.5,-59.0,93.2,150.5*,150.0*,110.4,82.2
COc1ccc(CCNC(=O)Cn2c(=O)oc3ccccc32)cc1OC,-5.3,1.9,104.9,101.5,.,.,.
O=C1N(c2ccccc2)C[C@@H]2C[C@@H](c3cc4ccccc4o3)N3CCC[C@@]123,-7.3,-41.4,105.3,140.8*,156.5*,43.1,106.8
CSc1nnc2c(n1)c(C)nn2-c1ccc(C)cc1,1.8,-55.8,96.2,148.9*,160.9*,115.7,127.8*
COc1ccc(C)cc1NC(=O)c1ccccc1NS(=O)(=O)c1ccc(Cl)s1,33.2,36.6,67.4,73.0,.,.,.
CS(=O)(=O)c1ccc(Sc2nc3ccccc3s2)c([N+](=O)[O-])c1,-4.0,-63.3,103.6,146.9*,118.2,104.5,110.5
O=C1CN(c2nc(-c3cccnc3)nc3sc4c(c23)CCCC4)CCN1,-8.6,5.6,106.2,104.7,.,.,.
Cc1nc(N=C(N)N)nc2ccccc12,-3.2,-17.7,102.9,115.6,.,.,.
Cc1occc1C(=O)Nc1cccc([N+](=O)[O-])c1,-2.5,9.5,102.4,91.1,.,.,.
Cc1nn(C)c(C(=O)N2CCc3ccccc32)c1Cl,10.7,-48.5,90.3,143.6*,113.3,101.7,93.0
Cc1[nH]c2ccccc2c1C(=O)CSC(=S)N(C)C1CCCCC1,-7.0,8.0,106.3,96.1,.,.,.
Cc1ccc(N=Cc2cccc(O)c2O)c(C)c1,-3.8,-27.6,103.4,127.9,.,.,.
O=C(O)CSc1nnc2c(n1)[nH]c1ccccc12,4.3,-22.6,97.5,124.1,.,.,.
CN(Cc1nc(Cc2ccccc2F)no1)Cc1cccc2ncccc12,22.7,15.9,78.0,88.3,.,.,.
CC(NC(=O)c1ccc(N)cc1)c1ccccc1 (stereo unspecified),-4.5,32.5,104.4,77.8,.,.,.
O=S(=O)(N1CCCCC1)N1CCN(c2ccc(F)cc2)CC1,-5.8,-1.6,105.3,104.5,.,.,.
COc1ccc(C(=O)O/N=C(/c2ccccc2)c2ccncc2)cc1,-19.3,-7.5,116.7,109.3,.,.,.
O=c1c(Cl)c(N/N=C/c2ccc(Br)cc2)cnn1-c1ccccc1,-10.9,-54.9,110.0,150.0*,126.2,100.9,102.5
Cc1cc2ccc(C)c(C)c2nc1SCC(=O)c1cccs1,21.0,-66.2,81.1,159.9*,134.1*,99.6,91.0
O=Cc1cc2ccccc2nc1SCCCF,-1.8,-17.1,101.1,116.1,.,.,.
SMILES,STAT1 blocker,STAT3 inh,STAT1 act-1,STAT3 act-1,STAT3 act-2,NFkB act 2,STAT1 act-2
c1ccc2cc(-c3cc4ccccn4c3)ccc2c1,-21.3,-81.2,119.5,176.9*,93.5,102.5,102.5
COc1ccccc1C(=O)COC(=O)c1ccccc1O,-6.3,-55.6,102.7,151.2*,150.1*,106.0,104.8
CCOc1ccccc1C(=O)NC(C(=O)Nc1cccnc1)C(C)C (stereo unspecified),-2.9,-2.3,100.3,103.1,.,.,.
CCOC(=O)C1=C(C)NC(=S)NC1/C=C/c1ccccc1 (stereo unspecified),16.6,2.5,84.9,102.5,.,.,.
COc1ccccc1CC(=O)Nc1ccc2c(c1)C(=O)NC2=O,-2.0,12.1,99.2,93.8,.,.,.
O=C(c1ccco1)c1coc2c1cc(O)c1ccccc12,-2.0,-65.3,100.5,161.2*,164.1*,104.4,100.7
O=C(Nc1cccc(-c2nc3ccccc3s2)c1)C1=COCCO1,-8.5,-2.2,107.5,99.7,.,.,.
COC(=O)c1nnn(-c2nc(N3CCOCC3)nc(N3CCOCC3)n2)c1C,-3.0,6.4,102.7,96.5,.,.,.
CC1(C)CC(=O)C(c2c[nH]c3ccccc23)C(=O)C1,5.2,-54.9,93.7,152.2*,163.4*,109.4,102.9
COc1ccc2ncn(-c3ccccc3)c2c1,-8.4,-32.6,107.6,136.5*,105.8,88.8,105.5
COc1ccccc1NC(=O)Nc1cccnc1,-6.7,-3.3,104.7,106.8,.,.,.
N#C/C(=C\Nc1ccc2cn[nH]c2c1)c1nc(-c2ccc(Cl)cc2)cs1,8.2,-56.4,91.0,147.7*,114.6,98.8,90.1
Cc1ccc(CSc2ccc(-c3ccco3)nn2)cc1,-27.5,5.6,125.1,94.1,.,.,.
NC(=O)C1CNc2ccccc2O1 (stereo unspecified),-2.7,-66.6,102.5,156.2*,148.2*,105.4,100.3
O=c1c2ccccc2ncn1Cc1ccco1,-7.0,-48.5,106.4,147.3*,144.8*,100.0,94.5
O=C(/C(=C(\[O-])c1ccccc1)[n+]1ccc2ccccc2c1)c1ccccc1,-3.8,-44.2,103.4,137.5*,150.8*,112.0,109.0
COc1ccc(CNc2nc(-c3cccnc3)nn2S(C)(=O)=O)cc1,0.6,10.9,97.5,95.2,.,.,.
O=C(/C(=C(\[O-])c1ccccc1)[n+]1ccc2ccccc2c1)c1ccc(Cl)cc1,2.6,-52.6,97.7,151.7*,155.8*,109.8,105.5
COC(=O)c1nnn(-c2nonc2N)c1CSc1nnc(N)s1,-6.1,19.1,103.6,89.9,.,.,.
COc1cc(C(C[N+](=O)[O-])c2c(C)[nH]c3ccccc23)cc(OC)c1OC (stereo unspecified),14.2,-48.5,87.3,141.7*,126.0,98.2,91.8
CCC(Sc1nnnn1-c1ccccc1)C(=O)Nc1nc2ccccc2s1 (stereo unspecified),-0.9,-64.1,100.9,156.9*,155.1*,112.4,113.2
Cc1ccc(C(=O)CSc2nnc3ccccn23)c(C)c1,-24.4,12.8,119.4,93.2,.,.,.
c1c2c(cc3sc(N4CCOCC4)nc13)OCO2,-20.2,21.6,118.4,86.2,.,.,.

# Compound activity (PubChem BioAssay)
